From PubChem BioAssay
The source made the active and inactive calls.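 The calls were made as follows, unless noted: active = viability at or under a set limit in both replicates, limit being median viability minus 3 SD (cut at about 48% in these data, passing the limit was not always enough); inconclusive = at or under the limit in just one replicate; inactive = at or above the limit in both replicates.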

Legend:
[1] = HUVEC growth inhibition – cell-based, human, primary screen (AID 575;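 active = viability at or below 30% in both replicate assays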;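 also: 100% = median of untreated cell wells with 0.1% DMSO on each plate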); conditions: HUVEC proliferation, CellTiter-Glo luminescence, 72 h; at 10 µM; stronger effect = lower value
In short: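 Assay system: primary human umbilical vein endothelial cells / Buffer or medium: endothelial basal medium with 2% FBS plus growth supplements / Compound dosing: one dose, 10 µM final, 0.1% DMSO / Timing: 72 h treatment at 37 °C / Signal: CTG luminescence / Benchmarks: 32 DMSO-only cell-control wells (high), 32 MePR drug-control wells (low) per plate / Plate: collagen-coated 384-well format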

[2] = growth inhibitors of H69AR lung tumor, primary screen, human, duplicate replicates (AID 580); conditions: H69AR lung tumor cells viability, ATP luminescence, 72 h; at 10 µM; stronger effect = lower value;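 also: 100% = mean luminescence of untreated wells and 0% = no signal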
[3] = reversal of MRP1-mediated doxorubicin resistance, pilot screen, H69AR cells, doxorubicin co-treatment (AID 601;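 active = viability loss from added drug above about 55%, and viability with drug at most 40%, in both replicates, limit read from the data, passing the limit was not always enough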); conditions: CellTiter-Glo, 72 h, at 10 µM; for differential viability (reversal): stronger effect = higher value
[4] = 384-well plate pilot, post-Golgi transport modulator project, inhibition of yeast transport mutant growth (AID 636; in the data active = inhibition above about 31%); conditions: absorbance 615 nm, about 18 h, stronger effect = higher value
[5] = growth suppression of yeast trafficking mutant, preliminary HTS, modulators of trafficking downstream of Golgi apparatus project, 1536-format plate, OD 615 nm (AID 637; in the data active = inhibition above about 30%); conditions: yeast transport mutant growth, absorbance 615 nm, 18 h; stronger effect = higher value
[6] = H69AR cells + 2 uM doxorubicin, measured here: viability with 2 uM doxorubicin, stronger effect = lower value
[7] = H69AR cells, compound alone cytotoxicity

SMILES	viability [1]	viability [2]	differential viability (reversal) ([3]; H69AR cells + 2 uM doxorubicin)	viability [3, 6] [%]	viability [3, 7] [%]	inhibition [4]	inhibition [5]
O=C(CSc1nnc(-c2ccncc2)o1)Oc1ccccc1	101% (inactive)	102% (inactive)	15.9% (inactive)	85.9	102	-6.4% (inactive)	3.02% (inactive)
CC(=O)Nc1cccc(NC(=O)CSc2nnnn2C)c1	115% (inactive)	106% (inactive)	10.2% (inactive)	95.9	106	-5.39% (inactive)	0.95% (inactive)
c1ccc2c(c1)C(=Nn1cnnc1)c1ccccc1-2	92.3% (inactive)	92.4% (inactive)	-4.35% (inactive)	96.7	92.4	-0.39% (inactive)	-3.02% (inactive)
Cc1ccccc1NS(=O)(=O)c1ccc(NC(=O)c2ccco2)cc1	90% (inactive)	89.2% (inactive)	-0.49% (inactive)	89.7	89.2	-2.34% (inactive)	-2.38% (inactive)
CSC1=C(C#N)C(c2ccc(C)cc2)C2=C(CCCC2=O)N1 (stereo not drawn)	91.3% (inactive)	77.6% (inactive)	10.1% (inactive)	67.5	77.6	-2.99% (inactive)	-0.95% (inactive)
CCN(CC)C(=O)CSc1nnc(-c2cc(OC)cc(OC)c2)o1	84.1% (inactive)	93.9% (inactive)	2.03% (inactive)	91.9	93.9	-5.87% (inactive)	2.7% (inactive)
Cc1c(O)c(CN2CCCC(C)C2)cc2c3c(c(=O)oc12)CCC3 (stereo not drawn)	93.3% (inactive)	83.1% (inactive)	-2.96% (inactive)	86.1	83.1	-6.97% (inactive)	-2.38% (inactive)
CC(CN1CCOCC1)(NS(=O)(=O)c1ccccc1)c1ccccc1 (stereo not drawn)	106% (inactive)	95.9% (inactive)	9.75% (inactive)	86.2	95.9	-1.56% (inactive)	0.95% (inactive)
O=C(Nc1ccc(Cc2ccncc2)cc1)C1CC1	88.2% (inactive)	99.5% (inactive)	17.4% (inactive)	82.1	99.5	-2.21% (inactive)	1.75% (inactive)
CCOC(=O)C1CCCn2c1nc1sc3c(c1c2=O)CCCC3 (stereo not drawn)	86.1% (inactive)	89.1% (inactive)	-9.13% (inactive)	98.3	89.1	0.27% (inactive)	-4.6% (inactive)
NC(=O)c1cc(-c2ccccc2)nc(Oc2ccccc2)n1	108% (inactive)	98.7% (inactive)	3.71% (inactive)	95	98.7	-8% (inactive)	-0.63% (inactive)
Cc1c(C(=O)NCc2ccccn2)oc2ccccc12	99.6% (inactive)	106% (inactive)	25.7% (inactive)	80.5	106	-0.92% (inactive)	17.9% (inactive)
Nc1nc(Nc2cccc3ccccc23)nc(C2CCCC2=O)n1 (stereo not drawn)	89.7% (inactive)	18% (active)	0.545% (inactive)	17.5	18	-4.46% (inactive)	3.45% (inactive)
CCCOc1cccc(C(=O)N(Cc2ccco2)C2CCS(=O)(=O)C2)c1 (stereo not drawn)	98% (inactive)	90.5% (inactive)	0.72% (inactive)	89.8	90.5	-3.6% (inactive)	-7.94% (inactive)
CCCn1cc(C(CC(=O)O)C(=O)O)c2ccccc21 (stereo not drawn)	92.8% (inactive)	89.1% (inactive)	-3.86% (inactive)	93	89.1	-7.33% (inactive)	5.24% (inactive)
Cc1cccc(OCC(=O)Nc2ccccc2N2CCN(C(=O)C(C)C)CC2)c1C	88.3% (inactive)	88.8% (inactive)	2.79% (inactive)	86	88.8	-1.95% (inactive)	4.13% (inactive)
COc1ccc(Cl)cc1-c1n[nH]c(=S)o1	86.9% (inactive)	95.5% (inactive)	13.7% (inactive)	81.8	95.5	-6.4% (inactive)	-1.27% (inactive)
COc1ccc(C(=O)Nc2ccc(S(=O)(=O)Nc3nccnc3OC)cc2)cc1OC	97.4% (inactive)	99.6% (inactive)	11% (inactive)	88.6	99.6	1.69% (inactive)	4.6% (inactive)
O=C(Cc1ccccc1)Nc1ccc(CN2CCOCC2)cc1	105% (inactive)	97.3% (inactive)	6.05% (inactive)	91.2	97.3	-4.67% (inactive)	-2.38% (inactive)
